Source: ChEMBL document CHEMBL1914331, “N-O chemistry for antibiotics: discovery of N-alkyl-N-(pyridin-2-yl)hydroxylamine scaffolds as selective antibacterial agents using nitroso Diels-Alder and ene chemistry” (J Med Chem, 2011)
≈ marks a conversion by molar mass, not a printed value.

Assays:
PC-3 = assay: Cytotoxicity against human PC3 cells; type: cell-based
HeLa = assay: Cytotoxicity against human HeLa cells; type: cell-based
Micrococcus luteus [1] = assay: Antimicrobial activity against Micrococcus luteus ATCC 10240 after 24 hrs by Kirby-Bauer agar diffusion assay; type: functional
Outline: (§1)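 Modified Kirby-Bauer well diffusion. Overnight LB cultures (18–24 h) were standardized in 0.9% saline to 0.5 McFarland and mixed into melted MHII agar at 47–50 °C, giving ~5×10³ CFU/mL. 9 mm wells received 50 µL of 2.0 mM compound in 10:1 MeOH:DMSO. Plates were incubated 24 h at 37 °C, then growth-inhibition zone diameter was measured (mm) by caliper.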

Staphylococcus aureus [2] = assay: Antimicrobial activity against Staphylococcus aureus SG511 after 24 hrs by Kirby-Bauer agar diffusion assay; type: functional; outline: as §1
Enterococcus faecalis [3] = assay: Antimicrobial activity against Enterococcus faecalis ATCC 49532 after 24 hrs by Kirby-Bauer agar diffusion assay; type: functional; outline: as §1
Micrococcus luteus [4] = assay: Antimicrobial activity against Micrococcus luteus ATCC 10240 assessed after 18 hrs by broth microdilution method; type: functional; details: ATCC 10240, 18 h
Outline: (§2)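 CLSI broth microdilution in cation-adjusted MHII broth. 20 mM DMSO stocks were diluted to 512 µM, then serially 2-fold, giving final 128–0.0625 µM with 5×10⁵ CFU/mL inoculum. Incubated 18 h at 37 °C. MIC90 was the lowest concentration giving 90% inhibition by visual turbidity versus DMSO wells. Run in triplicate.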

Staphylococcus aureus [5] = assay: Antimicrobial activity against Staphylococcus aureus SG511 assessed after 18 hrs by broth microdilution method; type: functional; details: SG511, 18 h; outline: as §2
Enterococcus faecalis [6] = assay: Antimicrobial activity against Enterococcus faecalis ATCC 49532 assessed after 18 hrs by broth microdilution method; type: functional; details: ATCC 49532, 18 h; outline: as §2
MCF7 = assay: Cytotoxicity against human MCF7 cells; type: cell-based

Compound | Activity (PC-3) | Activity (HeLa) | diameter of the inhibition zone (DIZ) (Micrococcus luteus [1]) | diameter of the inhibition zone (DIZ) (Staphylococcus aureus [2]) | diameter of the inhibition zone (DIZ) (Enterococcus faecalis [3]) | MIC90 (Micrococcus luteus [4]) | MIC90 (Staphylococcus aureus [5]) | MIC90 (Enterococcus faecalis [6]) | Activity (MCF7)
C=C(C)C(C)(C)N(O)c1ccccn1 | Non-toxic | Non-toxic | 33 mm | 15 mm | 18 mm | 4 µM (≈ 0.769 µg/mL) | 128 µM (≈ 24.6 µg/mL) | > 128 µM | Non-toxic
C=C(CN(O)c1ccccn1)c1ccccc1 | Non-toxic | Non-toxic | 20 mm | 19 mm | 18 mm | 64 µM (≈ 14.5 µg/mL) | 32 µM (≈ 7.24 µg/mL) | > 128 µM | Non-toxic
COc1ccc(CON(Cc2ccccc2)c2ccccn2)cc1 | Non-toxic | Non-toxic | 0 mm | 0 mm | 0 mm | > 128 µM | > 128 µM | > 128 µM | Non-toxic
CN(O)c1ccccn1 | Non-toxic | Non-toxic | 18 mm | 0 mm | 0 mm | ≥ 128 µM | > 128 µM | > 128 µM | Non-toxic
CCCN(O)c1ccccn1 | Non-toxic | Non-toxic | 13 mm | 0 mm | 0 mm | > 128 µM | > 128 µM | > 128 µM | Non-toxic
CCCCCCN(O)c1ccccn1 | Non-toxic | Non-toxic | 15 mm | 17 mm | 16 mm | 128 µM (≈ 24.9 µg/mL) | > 128 µM | > 128 µM | Non-toxic
ON(Cc1ccccc1)c1ccccn1 | Non-toxic | Non-toxic | 24 mm | 18 mm | 20 mm | 64 µM (≈ 12.8 µg/mL) | 128 µM (≈ 25.6 µg/mL) | > 128 µM | Non-toxic
CO[C@@H]1C=C[C@@H](N(O)C(=O)OC(C)(C)C)C1 (racemic) | Non-toxic | Non-toxic | <=14 mm | – | – | – | – | – | Non-toxic
CO[C@@H]1C=C[C@@H](N(O)C(=O)Cc2ccccc2)CC1 (racemic) | Non-toxic | Non-toxic | <=14 mm | – | – | – | – | – | Non-toxic
CO[C@@H]1C=CC[C@H]1N(O)C(=O)OC(C)(C)C (racemic) | Non-toxic | Non-toxic | <=14 mm | – | – | – | – | – | Non-toxic
O[C@H]1C=C[C@@H](N(O)c2ccc(Br)cn2)C1 (racemic) | Non-toxic | Non-toxic | >14 mm | – | – | – | – | – | Non-toxic
O[C@@H]1C=C[C@@H](N(O)c2ccc(Br)cn2)C1 (racemic) | Non-toxic | Non-toxic | >14 mm | – | – | – | – | – | Non-toxic
CC(C)(C)O[C@@H]1C=C[C@@H](N(O)c2ccc(Br)cn2)CC1 (racemic) | Non-toxic | Non-toxic | >14 mm | – | – | – | – | – | Non-toxic
C=CCO[C@@H]1C=C[C@@H](N(O)c2ccc(Br)cn2)CC1 (racemic) | Non-toxic | Non-toxic | >14 mm | – | – | – | – | – | Non-toxic
Cc1cccc(N(O)[C@@H]2C=C[C@@H](OC(C)C)CC2)n1 (racemic) | Non-toxic | Non-toxic | >14 mm | – | – | – | – | – | Non-toxic
Cc1cccc(N(O)[C@@H]2C=C[C@@H](OC(C)(C)C)CC2)n1 (racemic) | Non-toxic | Non-toxic | >14 mm | – | – | – | – | – | Non-toxic
CO[C@@H]1C=CC[C@H]1N(O)c1ccc(Cl)cn1 (racemic) | Non-toxic | Non-toxic | >14 mm | – | – | – | – | – | Non-toxic
O[C@@H]1C=CC[C@H]1N(O)c1ccc(Br)cn1 (racemic) | Non-toxic | Non-toxic | >14 mm | – | – | – | – | – | Non-toxic
O[C@@H]1C=CCC[C@H]1N(O)c1ccc(Br)cn1 (racemic) | Non-toxic | Non-toxic | >14 mm | – | – | – | – | – | Non-toxic

Compound | Activity (PC-3) | Activity (HeLa) | diameter of the inhibition zone (DIZ) (Micrococcus luteus [1]) | diameter of the inhibition zone (DIZ) (Staphylococcus aureus [2]) | diameter of the inhibition zone (DIZ) (Enterococcus faecalis [3]) | MIC90 (Micrococcus luteus [4]) | MIC90 (Staphylococcus aureus [5]) | MIC90 (Enterococcus faecalis [6]) | Activity (MCF7)
CO[C@@H]1C=CC[C@H]1N(O)c1ccc(Br)cn1 (racemic) | Non-toxic | Non-toxic | >14 mm | – | – | – | – | – | Non-toxic
CC(C)O[C@@H]1C=CC[C@H]1N(O)c1ccc(Br)cn1 (racemic) | Non-toxic | Non-toxic | >14 mm | – | – | – | – | – | Non-toxic
CC(C)O[C@@H]1C=CCC[C@H]1N(O)c1ccc(Br)cn1 (racemic) | Non-toxic | Non-toxic | >14 mm | – | – | – | – | – | Non-toxic
CC(C)(C)O[C@@H]1C=CCC[C@H]1N(O)c1ccc(Br)cn1 (racemic) | Non-toxic | Non-toxic | >14 mm | – | – | – | – | – | Non-toxic
C=CCO[C@@H]1C=CCC[C@H]1N(O)c1ccc(Br)cn1 (racemic) | Non-toxic | Non-toxic | >14 mm | – | – | – | – | – | Non-toxic
CO[C@@H]1C=CC[C@H]1N(O)c1ncccc1C (racemic) | Non-toxic | Non-toxic | >14 mm | – | – | – | – | – | Non-toxic
Cc1cccnc1N(O)[C@@H]1CC=C[C@H]1OC(C)C (racemic) | Non-toxic | Non-toxic | >14 mm | – | – | – | – | – | Non-toxic
Cc1cccc(N(O)[C@@H]2CCC=C[C@H]2OC(C)C)n1 (racemic) | Non-toxic | Non-toxic | >14 mm | – | – | – | – | – | Non-toxic
Cc1cccc(N(O)[C@@H]2CCC=C[C@H]2OC(C)(C)C)n1 (racemic) | Non-toxic | Non-toxic | >14 mm | – | – | – | – | – | Non-toxic
Cc1cc(N(O)[C@H]2CC=C[C@@H]2OC(C)(C)C)no1 (racemic) | Non-toxic | Non-toxic | >14 mm | – | – | – | – | – | Non-toxic
C=C(CCC=C(C)C)C(CO)N(O)c1ccc(Br)cn1 (racemic) | Non-toxic | Non-toxic | >14 mm | – | – | – | – | – | Non-toxic
C=C(C)C(CC/C(C)=C/CO)N(O)c1ccc(Br)cn1 (racemic) | Non-toxic | Non-toxic | >14 mm | – | – | – | – | – | Non-toxic
CC1=CCCCC1N(O)c1cc(C)on1 (racemic) | Non-toxic | Non-toxic | >14 mm | – | – | – | – | – | Non-toxic
CO[C@@H]1C=CCC[C@H]1N(O)C(=O)Cc1ccccc1 (relative stereo) | Non-toxic | Non-toxic | <=14 mm | – | – | – | – | – | Non-toxic
CC(C)O[C@@H]1C=C[C@@H](N(O)c2ccc(Br)cn2)CC1 (relative stereo) | Non-toxic | Non-toxic | >14 mm | – | – | – | – | – | Non-toxic
Cc1cccc(N(O)[C@@H]2C=C[C@@H](OC(C)(C)C)C2)n1 (relative stereo) | Non-toxic | Non-toxic | >14 mm | – | – | – | – | – | Non-toxic
ON(c1ccc(Br)cn1)[C@@H]1CCC=C[C@H]1OCc1ccccc1 (relative stereo) | Non-toxic | Non-toxic | >14 mm | – | – | – | – | – | Non-toxic
O=C(NO)c1ccccc1 [BENZOHYDROXAMATE] | Non-toxic | Non-toxic | <=14 mm | – | – | – | – | – | Non-toxic
O=C(Cc1ccccc1)NO [PHENYLACETOHYDROXAMIC ACID] | Non-toxic | Non-toxic | <=14 mm | – | – | – | – | – | Non-toxic
